In publication PMC12744306 (Probiotics and antimicrobial proteins, 2024):
Converted amounts (≈) assume the structure as drawn. Like-named read-outs stand apart in the source and are kept apart here. Positions of bridges follow the written chain, without caps; N, C: chain ends. Non-standard residues stand in square brackets, D forms with d. Residues, ends and D or L forms follow the SMILES beside them. No end group written: not given here. *: point of attachment. X1 = CC[C@H](C)CCCCC(=O)*; Dab = NCC[C@H](N)C(=O)O

Legend:
human red blood cells = test: Hemolytic assay; assay type: cell-based; settings: 2% hRBC, 37°C, 1 h; for hemolysis: relative to 1% Triton X-100
P. aeruginosa E411-17 [1] = test: Effects of pH, salts and serum on peptide activity; assay type: cell-based; settings: different pH, salt and serum conditions
S. aureus USA300 [2] = assay type: cell-based; settings: for activity against S. aureus USA300 under all these conditions: pH 6.2/8.1, 150 mM NaCl, human serum; for MIC in the presence of 150 mM NaCl: S. aureus
P. aeruginosa E411-17 [3] = test: Killing kinetics; assay type: cell-based; settings: 4 × MIC, ~10^5 CFU/mL in MHB, 37°C, CFU count
Human liver HepG2 cells = assay type: cell-based
[4] = tested on: Human keratinocytes (HaCaT); test: Cytotoxicity assay; assay type: cell-based; settings: 24 h, MTS
S. epidermidis 1457 = assay type: cell-based
S. aureus USA300 [5] = assay type: cell-based
MRSA USA300 = test: Killing kinetics; assay type: cell-based, S. aureus; settings: 4 × MIC, ~10^5 CFU/mL in MHB, 37°C, CFU count
Method in brief: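 MRSA USA300 was grown in MHB to OD600 ~0.3, then diluted to OD600 0.001 (~10⁵ CFU/mL). 1 mL was incubated at 37°C with test compound or reference antibiotic at 4× MIC. At 15, 30, 60, 90 and 120 min, 50 μL was serially diluted in PBS and plated on mannitol salt agar. CFU were counted after overnight growth at 37°C.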

bacteria = settings: cited from earlier work
E. coli E423-17 = assay type: cell-based
A. baumannii B28-16 = assay type: cell-based
E. coli = settings: cited from earlier work
K. pneumoniae E406-17 = assay type: cell-based; settings: not shown
P. aeruginosa E411-17 [6] = assay type: cell-based
[7] = Table 3, sequence reversal experiment

Compound: CC[C@H](C)CCCCC(=O)N[C@@H](CCN)C(=O)N[C@H](C(=O)N[C@@H](CCN)C(=O)N[C@H]1CCNC(=O)[C@H]([C@@H](C)O)NC(=O)[C@H](CCN)NC(=O)[C@H](CCN)NC(=O)[C@H](CC(C)C)NC(=O)[C@@H](CC(C)C)NC(=O)[C@H](CCN)NC1=O)[C@@H](C)O [Colistin, reference compound] (X1-[Dab]T[Dab][Dab][Dab][dL]L[Dab][Dab]T; lactam 4-C (inferred); N-terminus assumed)
- lysis of human red blood cells (human red blood cells; at 400 μM, 545 nm): did not lyse
- activity against P. aeruginosa under all the conditions tested (P. aeruginosa E411-17 [1]): retained pseudomonacidal activity
- activity against S. aureus USA300 under all these conditions (S. aureus USA300 [2]): inactive
- time to eliminate P. aeruginosa (P. aeruginosa E411-17 [3]): 30 min
- toxicity to HepG2 (Human liver HepG2 cells; 24 h, MTS): subtle effects
- toxicity to HaCaT ([4]; at 100 μM): little toxicity

Compound: CCCCCCCCCC(=O)N[C@@H](Cc1c[nH]c2ccccc12)C(=O)N[C@H](CC(N)=O)C(=O)N[C@@H](CC(=O)O)C(=O)N[C@@H]1C(=O)NCC(=O)N[C@@H](CCCN)C(=O)N[C@@H](CC(=O)O)C(=O)N[C@H](C)C(=O)N[C@@H](CC(=O)O)C(=O)NCC(=O)N[C@H](CO)C(=O)N[C@@H]([C@H](C)CC(=O)O)C(=O)N[C@@H](CC(=O)c2ccccc2N)C(=O)O[C@@H]1C [Daptomycin, reference compound]
- minimal inhibitory concentration (MIC), S. epidermidis 1457 (S. epidermidis 1457; 1457): 0.5 µM (≈ 0.81 µg/mL)
- minimal inhibitory concentration (MIC), S. aureus USA 300 (S. aureus USA300 [5]; USA300): 0.5 µM (≈ 0.81 µg/mL)
- activity against P. aeruginosa under all the conditions tested (P. aeruginosa E411-17 [1]): did not display any activity
- activity against S. aureus USA300 under all these conditions (S. aureus USA300 [2]): remained potent
- time to kill MRSA USA300 (MRSA USA300): ~90 min
- toxicity to HepG2 (Human liver HepG2 cells; 24 h, MTS): subtle effects

Compound: KRIVQRIK-NH2 [KR-8]
- antibacterial activity in the standard Mueller Hinton Broth (MHB) (bacteria): not antibacterial

Compound: KRWWQWWK-NH2 [KR-8+]
- HC10 (10% hemolytic concentration) (human red blood cells): 300 µM
- hemolysis (human red blood cells; at 400 μM): 18%
- minimal inhibitory concentration (MIC), E. coli E423-17 (E. coli E423-17; E423-17): 4 to 8 µM
- minimal inhibitory concentration (MIC), S. epidermidis 1457 (S. epidermidis 1457; 1457): 16 µM
- minimal inhibitory concentration (MIC), A. baumannii B28-16 (A. baumannii B28-16): 16 µM
- MIC in the presence of 150 mM NaCl (S. aureus USA300 [2]): 16 to 32 µM
- LC50, HepG2 (Human liver HepG2 cells; 24 h, MTS): 12.5 µM

Compound: LLGDFFRKSK-NH2 [LL-10]
- antibacterial activity in the standard Mueller Hinton Broth (MHB) (bacteria): not antibacterial

Compound: LWGRFFRKWK-NH2 [LL-10+]
- HC10 (10% hemolytic concentration) (human red blood cells): > 400 µM
- minimal inhibitory concentration (MIC), E. coli E423-17 (E. coli E423-17; [7]): 32 µM
- minimal inhibitory concentration (MIC), S. epidermidis 1457 (S. epidermidis 1457; [7]): 32 µM
- minimal inhibitory concentration (MIC), S. aureus USA 300 (S. aureus USA300 [5]; [7]): 16 µM
- minimal inhibitory concentration (MIC), A. baumannii B28-16 (A. baumannii B28-16): 64 µM
- MIC in the presence of 150 mM NaCl (S. aureus USA300 [2]): > 32 µM
- toxicity to HepG2 (Human liver HepG2 cells): subtle effects
- LC50, HepG2 (Human liver HepG2 cells; 24 h, MTS): > 100 µM

Compound: RIKDFLRNLV-NH2 [RIK-10]
- activity against E. coli in standard MHB (E. coli): active

Compound: RKSKEKIGK-NH2 [RK-9]
- antibacterial activity in the standard Mueller Hinton Broth (MHB) (bacteria): not antibacterial

Compound: RWKRFLRNWV-NH2 [RIK-10+]
- hemolysis (human red blood cells; at 400 μM): 18%
- minimal inhibitory concentration (MIC), E. coli E423-17 (E. coli E423-17; E423-17): 4 µM
- minimal inhibitory concentration (MIC), S. epidermidis 1457 (S. epidermidis 1457; 1457): 64 µM
- minimal inhibitory concentration (MIC), S. aureus USA 300 (S. aureus USA300 [5]; [7]): 16 µM
- minimal inhibitory concentration (MIC), A. baumannii B28-16 (A. baumannii B28-16): 8 µM
- MIC in the presence of 150 mM NaCl (S. aureus USA300 [2]): > 32 µM
- LC50, HepG2 (Human liver HepG2 cells; 24 h, MTS): 100 µM
- MIC, K. pneumoniae E406-17 (K. pneumoniae E406-17): 32 µM
- 50% lethal concentration (LC50), HaCaT [4]: 100 µM
- minimal inhibitory concentration (MIC), P. aeruginosa E411-17 (P. aeruginosa E411-17 [6]; [7]): 4 µM

Compound: RWWKKWWGK-NH2 [RK-9+]
- HC10 (10% hemolytic concentration) (human red blood cells): > 400 µM
- minimal inhibitory concentration (MIC), E. coli E423-17 (E. coli E423-17; E423-17): 4 to 8 µM
- MIC in the presence of 150 mM NaCl (S. aureus USA300 [2]): 16 to 32 µM
- toxicity to HepG2 (Human liver HepG2 cells): subtle effects
- LC50, HepG2 (Human liver HepG2 cells; 24 h, MTS): > 100 µM
- minimal inhibitory concentration (MIC), P. aeruginosa E411-17 (P. aeruginosa E411-17 [6]; E411-17): 16 µM
